Experimental data: ChEMBL document CHEMBL4138193, “Novel indole and triazole based hybrid molecules exhibit potent anti-adipogenic and antidyslipidemic activity by activating Wnt3a/β-catenin pathway” (Eur J Med Chem, 2018)
Calls of active or inactive are those of the source. No cut-off for these calls is given here.

Key:
[1] = organism: Mus musculus; assay: Activation of Wnt3a/beta-catenin in mouse 3T3L1 cells assessed as down-regulation of cyclinD3 expression at 20 uM after 16 to 24 hrs in presence of FH353 by Western blot analysis; type: cell-based
Method in brief: (§1)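 Confluent 3T3-L1 cells given differentiation media (IBMX/insulin/dexamethasone) with 20 µM compound, with or without the β-catenin/TCF inhibitor FH353 (10 µM). Proteins isolated at 16 and 24 h and Western blotted after SDS-PAGE and nitrocellulose transfer. Blocking in 5% milk/TBS-T, primary antibody overnight at 4 °C, chemiluminescent detection, β-actin control, three independent experiments.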

[2] = test system: Syrian golden hamster; assay: Induction of reverse cholestrol transport in high fat diet-induced dyslipidemia Syrian Golden hamster model assessed as reduction in eWAT to body weight ratio at 100 mg/kg, po administered for 1 week; type: functional, organism-based; details: Mesocricetus auratus
Method in brief: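 Male Syrian Golden hamsters on 45% kCal HFD, dosed 100 mg/kg p.o. in 0.5% NaCMC for one week, 4 per group. Food intake and body weight recorded daily. At the end, animals were saline-perfused and liver and eWAT were excised and weighed. Paraffin sections stained with H&E and imaged at 20x.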

[3] = test system: Syrian golden hamster; assay: Anti-atherosclerotic activity in high fat diet-induced dyslipidemia Syrian Golden hamster model assessed as reduction in atherogenic index by measuring serum triglycerides to HDL ratio at 100 mg/kg, po administered for 1 week followed by overnight fasting post last dose by clinical bio-analyzer analysis; type: functional, organism-based; details: Mesocricetus auratus
Method in brief: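 Male Syrian golden hamsters (8–10 wk, 100–120 g), 4 per group, given 45% kcal HFD for 4 days, then 100 mg/kg p.o. in 0.5% NaCMC daily for one week alongside HFD. Blood taken from retro-orbital plexus after overnight fast. TG, HDL, LDL, ALT, AST measured on a clinical bio-analyzer and NEFA by kit. Mean ± SEM, one-way ANOVA with Bonferroni.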

[4] = test system: 3T3-L1; assay: Anti-adipogenic activity in mouse differentiated 3T3L1 cells assessed as inhibition of adipogenesis at 20 uM after 20 mins by Oil Red O staining based assay; type: functional
Method in brief: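 3T3-L1 preadipocytes given 20 µM compound with differentiation media. Oil red O stain (20 min) extracted, absorbance at 492 nm measured against MDI+ control, n=3, mean ± SD, Student t test.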

[5] = test system: C3H 10T1/2; assay: Anti-adipogenic activity in mouse C3H10T1/2 cells assessed as reduction in lipid accumulation at early differentiation stage at 20 uM measured up to 3 days by Oil Red O staining based leica microscopy; type: functional, cell-based
Method in brief: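 3T3-L1 or C3H10T1/2 cells given 20 µM compound in differentiation media for varied time periods, then stained with Oil red O. Imaged by microscopy at 10x, representative of three independent experiments.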

[6] = organism: Mus musculus; assay: Activation of Wnt3a/beta-catenin in mouse 3T3L1 cells assessed as down-regulation of AP2 expression at 20 uM after 2 to 6 days in presence of FH353 by Western blot analysis
[7] = test system: 3T3-L1; assay: Induction of Wnt10a mRNA expression in mouse 3T3L1 cells at 20 uM by qRT-PCR analysis; type: functional, cell-based
Method in brief: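 3T3-L1 cells induced with MDI differentiation medium with or without 20 µM. RNA isolated with TRIzol and 500 ng reverse-transcribed to cDNA for real-time PCR. n=3 with triplicates, mean ± SD; one-way ANOVA with Bonferroni post-test.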

[8] = test system: C3H 10T1/2; assay: Anti-adipogenic activity in mouse C3H10T1/2 cells assessed as reduction in lipid accumulation at early differentiation stage at 20 uM measured up to 3 days by Oil Red O absorbance method; type: functional, cell-based
Method in brief: (§2)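 3T3-L1 or C3H10T1/2 cells given 20 µM compound with differentiation media for different time periods. Oil red O stain extracted from accumulated lipid with isopropanol and absorbance read at 492 nm. n=3, mean ± SD, Student t test against MDI+ group.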

[9] = organism: Mus musculus; assay: Activation of Wnt3a/beta-catenin in differentiated mouse 3T3L1 cells assessed as upregulation of phosphorylated beta-catenin expression at 20 uM after 16 to 24 hrs in presence of beta-catenin/TCF complex inhibitor FH353 by Western blot analysis; method in brief: as §1
[10] = test system: 3T3-L1; assay: Anti-adipogenic activity in mouse 3T3L1 cells assessed as reduction in lipid accumulation at early differentiation stage at 20 uM measured up to 3 days by Oil Red O absorbance method; type: functional, cell-based; method in brief: as §2
[11] = test system: C3H 10T1/2; assay: Anti-adipogenic activity in mouse differentiated C3H10T1/2 cells assessed as reduction in lipid accumulation at 5 to 20 uM after 20 mins by Oil Red O staining based microscopic method; type: functional, cell-based
Method in brief: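 C3H10T1/2 or hMSC adipocytes differentiated alongside 5, 10 or 20 µM compound in differentiation media, stained with Oil red O. Images taken by bright-field microscopy at 10x and 20x, representative of three independent experiments.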

[12] = organism: Homo sapiens; assay: Anti-adipogenic activity in human differentiated MSC assessed as reduction in lipid accumulation at 5 to 20 uM after 20 mins by Oil Red O absorbance method; type: functional
Method in brief: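 C3H10T1/2 or human MSC differentiated with IBMX/insulin/dexamethasone media containing 5, 10 or 20 µM compound. Cells stained with Oil red O (0.36% in 60% isopropanol, 20 min), dye extracted with isopropanol, absorbance read at 492 nm. n=3, mean ± SD, Student t test against MDI group.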

[13] = organism: Mus musculus; assay: Activation of Wnt3a/beta-catenin in mouse 3T3L1 cells assessed as increase in CREB mRNA expression at 20 uM by qRT-PCR analysis; type: cell-based
Method in brief: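 3T3-L1 cells differentiated with IBMX/dexamethasone/insulin media with or without 20 µM compound over the differentiation period. RNA extracted with TRIZOL, 500 ng reverse-transcribed to cDNA, then quantitative real-time PCR. Three independent experiments run in triplicate, mean ± SD, one-way ANOVA with Bonferroni posttest.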

[14] = test system: 3T3-L1; assay: Cell cycle arrest in mouse 3T3L1 cells assessed as accumulation at G1/S phase at 20 uM after 24 hrs in presence of beta-catenin/TCF complex inhibitor FH353 by propidium iodide-staining based flow cytometry; type: functional
Method in brief: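 3T3-L1 cells exposed to 20 µM with or without FH353 (10 µM) in differentiation medium for 16 and 24 hr. Cells fixed in ice-cold 70% ethanol, stained with PI (40 µg/ml, RNase A buffer, 30 min, room temperature) and analysed by flow cytometry; representative of three experiments.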

[15] = organism: Mus musculus; assay: Activation of Wnt3a/beta-catenin in differentiated mouse 3T3L1 cells assessed as down-regulation of FAS protein expression at 20 uM after 16 to 24 hrs by Western blot analysis
Method in brief: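 3T3-L1 preadipocytes grown to confluence in high-glucose DMEM/10% FBS, then given differentiation media (0.5 mM IBMX, 5 µg/ml insulin, 250 nM dexamethasone) with or without 20 µM compound. Protein isolated at set time points, lysed with protease/phosphatase inhibitors, BCA-quantified, resolved by 8–12% SDS-PAGE, immunoblotted with ECL detection. β-actin loading control, densitometry normalized to actin, n=3.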

[16] = test system: Syrian golden hamster; assay: Induction of reverse cholestrol transport in high fat diet-induced dyslipidemia Syrian Golden hamster model assessed as decrease in CYP7A1 mRNA expression in liver at 100 mg/kg, po administered for 1 week by qRT-PCR analysis; type: functional, organism-based; details: Mesocricetus auratus
[17] = organism: Mus musculus; assay: Activation of Wnt3a/beta-catenin in mouse 3T3L1 cells assessed as induction of LEF1 expression at 20 uM after 16 to 24 hrs by Western blot analysis; type: cell-based

In the case of `Cc1ccc(S(=O)(=O)N(Cc2cn(Cc3cccc(F)c3F)nn2)Cc2cn(S(=O)(=O)c3ccc(C)cc3)c3ccccc23)cc1`, the Activity [1] is reported as “inactive”, the Activity [2] is reported as “Active” and the Activity [3] is reported as “Active”. For the same molecule, the inhibition at 20 µM [4] was 71.5%, the Activity [5] was “Active” and the Activity [6] was “inactive”. The Activity [7] was “inactive”, the Activity [8] was “Active” and the Activity [9] was “inactive”. For the same molecule, the Activity [10] was “Active”, the Activity [11] was “Active” and the Activity [12] was “Active”. The Activity [13] was “Active”, the Activity [14] was “inactive” and the Activity [15] was “Active”. The Activity [16] was “Active” and the Activity [17] was “Active”.
